Assay results published in ChEMBL document CHEMBL1649231, “In vitro activities of panduratin A against clinical Staphylococcus strains” (2009).
Values after ≈ are worked out from the molar mass of the structure shown.

Columns and labels:
Assay type in all cases: functional
Mammaliicoccus sciuri [1] = test: Antimicrobial activity against methicillin-susceptible coagulase-negative Staphylococcus sciuri assessed as susceptible isolates after 24 hrs by broth microdilution method
Outline: (§1)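 Clinical isolates from blood, body fluids, pus, sputum or genital secretions, identified conventionally or by Vitek, were tested alongside ATCC 29213 and ATCC 12228 controls. CLSI M7-A6 broth microdilution in Mueller-Hinton broth used twofold dilutions from a 10% DMSO solution and 5 × 10^5 CFU/ml inoculum. Drug-free and uninoculated wells served as controls; incubation was aerobic at 37°C for 24 h. MIC was the lowest concentration with no visible growth.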

Staphylococcus hominis [2] = test: Antimicrobial activity against methicillin-resistant coagulase-negative Staphylococcus hominis after 24 hrs by broth microdilution method
Outline: (§2)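 Clinical isolates came from blood, body fluids, genital secretions, pus or sputum, identified conventionally or by Vitek. MICs were run by CLSI M7-A6 broth microdilution in Mueller-Hinton broth with 5 × 10^5 CFU/ml inoculum. Agents were twofold serially diluted, starting from 10% DMSO. Drug-free and uninoculated controls were included. Plates were incubated aerobically at 37°C for 24 h; MIC is the lowest concentration giving no visible growth.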

Mammaliicoccus sciuri [3] = test: Antimicrobial activity against methicillin-susceptible coagulase-negative Staphylococcus sciuri after 24 hrs by broth microdilution method; outline: as §2
[4] = test system: Staphylococcus haemolyticus; test: Antimicrobial activity against methicillin-resistant coagulase-negative Staphylococcus haemolyticus after 24 hrs by broth microdilution method; outline: as §2
Staphylococcus hominis [5] = test: Antimicrobial activity against methicillin-susceptible coagulase-negative Staphylococcus hominis assessed as susceptible isolates after 24 hrs by broth microdilution method
[6] = test system: Staphylococcus haemolyticus; test: Antimicrobial activity against methicillin-resistant coagulase-negative Staphylococcus haemolyticus assessed as susceptible isolates after 24 hrs by broth microdilution method
Staphylococcus simulans [7] = test: Bactericidal activity against methicillin-susceptible coagulase-negative Staphylococcus simulans after 24 hrs by plate counting method; conditions: for MBC: Staphylococcus simulans, 24 h
Outline: (§3)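 Clinical staphylococcal isolates from patient body fluids, blood, genital secretions, pus or sputum; species by conventional methods or Vitek. Twofold dilutions in Mueller-Hinton broth, inoculum 5 × 10^5 CFU/ml, 37°C aerobic 24 h (CLSI M7-A6 microdilution). About 100 μl from each well without visible growth spread on MHA; 37°C 24 h. MBC = lowest concentration giving no growth on agar.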

[8] = test system: Staphylococcus haemolyticus; test: Bactericidal activity against methicillin-resistant coagulase-negative Staphylococcus haemolyticus after 24 hrs by plate counting method; conditions: Staphylococcus haemolyticus, 24 h
Staphylococcus hominis [9] = test: Antimicrobial activity against methicillin-susceptible coagulase-negative Staphylococcus hominis after 24 hrs by broth microdilution method; outline: as §2
Staphylococcus aureus [10] = test: Antimicrobial activity against methicillin-resistant Staphylococcus aureus after 24 hrs by broth microdilution method; outline: as §2
[11] = test system: Staphylococcus haemolyticus; test: Antimicrobial activity against methicillin-susceptible coagulase-negative Staphylococcus haemolyticus assessed as susceptible isolates after 24 hrs by broth microdilution method
Staphylococcus aureus [12] = test: Antimicrobial activity against methicillin-susceptible Staphylococcus aureus assessed as susceptible isolates after 24 hrs by broth microdilution method
Mammaliicoccus sciuri [13] = test: Bactericidal activity against methicillin-susceptible coagulase-negative Staphylococcus sciuri after 24 hrs by plate counting method; conditions: for MBC: Mammaliicoccus sciuri, 24 h; outline: as §3
[14] = test system: Staphylococcus epidermidis; test: Antimicrobial activity against methicillin-susceptible coagulase-negative Staphylococcus epidermidis assessed as susceptible isolates after 24 hrs by broth microdilution method
Staphylococcus aureus [15] = test: Bactericidal activity against methicillin-susceptible Staphylococcus aureus after 24 hrs by plate counting method; conditions: for MBC: Staphylococcus aureus, 24 h; outline: as §3
Staphylococcus aureus [16] = test: Antimicrobial activity against methicillin-resistant Staphylococcus aureus assessed as susceptible isolates after 24 hrs by broth microdilution method
Staphylococcus hominis [17] = test: Antimicrobial activity against methicillin-resistant coagulase-negative Staphylococcus hominis assessed as susceptible isolates after 24 hrs by broth microdilution method
Staphylococcus aureus [18] = test: Bactericidal activity against methicillin-resistant Staphylococcus aureus after 24 hrs by plate counting method; conditions: for MBC: Staphylococcus aureus, 24 h
Staphylococcus aureus [19] = test: Antimicrobial activity against methicillin-susceptible Staphylococcus aureus after 24 hrs by broth microdilution method; outline: as §2
Staphylococcus simulans [20] = test: Antimicrobial activity against methicillin-susceptible coagulase-negative Staphylococcus simulans after 24 hrs by broth microdilution method; outline: as §2
[21] = test system: Staphylococcus epidermidis; test: Antimicrobial activity against methicillin-resistant coagulase-negative Staphylococcus epidermidis after 24 hrs by broth microdilution method; outline: as §2
[22] = test system: Staphylococcus haemolyticus; test: Bactericidal activity against methicillin-susceptible coagulase-negative Staphylococcus haemolyticus after 24 hrs by plate counting method; conditions: for MBC: Staphylococcus haemolyticus, 24 h; outline: as §3
Staphylococcus hominis [23] = test: Bactericidal activity against methicillin-susceptible coagulase-negative Staphylococcus hominis after 24 hrs by plate counting method; conditions: for MBC: Staphylococcus hominis, 24 h; outline: as §3
[24] = test system: Staphylococcus epidermidis; test: Antimicrobial activity against methicillin-resistant coagulase-negative Staphylococcus epidermidis assessed as susceptible isolates after 24 hrs by broth microdilution method
[25] = test system: Staphylococcus epidermidis; test: Bactericidal activity against methicillin-susceptible coagulase-negative Staphylococcus epidermidis after 24 hrs by plate counting method; conditions: for MBC: Staphylococcus epidermidis, 24 h; outline: as §3
Mammaliicoccus sciuri [26] = test: Antimicrobial activity against methicillin-resistant coagulase-negative Staphylococcus sciuri after 24 hrs by broth microdilution method; outline: as §2
[27] = test system: Staphylococcus epidermidis; test: Bactericidal activity against methicillin-resistant coagulase-negative Staphylococcus epidermidis after 24 hrs by plate counting method; conditions: Staphylococcus epidermidis, 24 h
Staphylococcus simulans [28] = test: Bactericidal activity against methicillin-resistant coagulase-negative Staphylococcus simulans after 24 hrs by plate counting method; conditions: Staphylococcus simulans, 24 h; outline: as §3
[29] = test system: Staphylococcus epidermidis; test: Antimicrobial activity against methicillin-susceptible coagulase-negative Staphylococcus epidermidis after 24 hrs by broth microdilution method; outline: as §2
[30] = test system: Staphylococcus haemolyticus; test: Antimicrobial activity against methicillin-susceptible coagulase-negative Staphylococcus haemolyticus after 24 hrs by broth microdilution method; outline: as §2
Staphylococcus simulans [31] = test: Antimicrobial activity against methicillin-resistant coagulase-negative Staphylococcus simulans after 24 hrs by broth microdilution method; outline: as §2
Staphylococcus simulans [32] = test: Antimicrobial activity against methicillin-susceptible coagulase-negative Staphylococcus simulans assessed as susceptible isolates after 24 hrs by broth microdilution method; outline: as §1
Staphylococcus hominis [33] = test: Bactericidal activity against methicillin-resistant coagulase-negative Staphylococcus hominis after 24 hrs by plate counting method; conditions: Staphylococcus hominis, 24 h
Mammaliicoccus sciuri [34] = test: Bactericidal activity against methicillin-resistant coagulase-negative Staphylococcus sciuri after 24 hrs by plate counting method; conditions: Mammaliicoccus sciuri, 24 h; outline: as §3

CC(=O)NC[C@H]1CN(c2ccc(N3CCOCC3)c(F)c2)C(=O)O1 [LINEZOLID]
Activity (Mammaliicoccus sciuri [1]): 96%
MIC50 (Staphylococcus hominis [2]): 0.25 µg/mL (≈ 0.741 µM)
MIC90 (Staphylococcus hominis [2]): 2 µg/mL (≈ 5.93 µM)
MIC50 (Mammaliicoccus sciuri [3]): 0.25 µg/mL (≈ 0.741 µM)
MIC90 (Mammaliicoccus sciuri [3]): 4 µg/mL (≈ 11.9 µM)
MIC50 [4]: 0.25 µg/mL (≈ 0.741 µM)
MIC90 [4]: 2 µg/mL (≈ 5.93 µM)
Activity (Staphylococcus hominis [5]): 96%
Activity [6]: 100%
MBC50 (Staphylococcus simulans [7]): 2 µg/mL (≈ 5.93 µM)
MBC90 (Staphylococcus simulans [7]): 4 µg/mL (≈ 11.9 µM)
MBC (Staphylococcus simulans [7]): 0.25 µg/mL (≈ 0.741 µM)
MBC [8]: 0.5 µg/mL (≈ 1.48 µM)
MIC50 (Staphylococcus hominis [9]): 0.25 µg/mL (≈ 0.741 µM)
MIC90 (Staphylococcus hominis [9]): 4 µg/mL (≈ 11.9 µM)
MIC50 (Staphylococcus aureus [10]): 1 µg/mL (≈ 2.96 µM)
MIC90 (Staphylococcus aureus [10]): 2 µg/mL (≈ 5.93 µM)
Activity [11]: 96%
Activity (Staphylococcus aureus [12]): 96%
MBC50 (Mammaliicoccus sciuri [13]): 2 µg/mL (≈ 5.93 µM)
MBC90 (Mammaliicoccus sciuri [13]): 4 µg/mL (≈ 11.9 µM)
MBC (Mammaliicoccus sciuri [13]): 0.25 µg/mL (≈ 0.741 µM)
Activity [14]: 96%
MBC50 (Staphylococcus aureus [15]): 8 µg/mL (≈ 23.7 µM)
MBC90 (Staphylococcus aureus [15]): 32 µg/mL (≈ 94.9 µM)
MBC (Staphylococcus aureus [15]): 2 µg/mL (≈ 5.93 µM)
Activity (Staphylococcus aureus [16]): 100%
Activity (Staphylococcus hominis [17]): 100%
MBC90 (Staphylococcus aureus [18]): 16 µg/mL (≈ 47.4 µM)
MBC (Staphylococcus aureus [18]): 8 µg/mL (≈ 23.7 µM)
MIC50 (Staphylococcus aureus [19]): 1 µg/mL (≈ 2.96 µM)
MIC90 (Staphylococcus aureus [19]): 4 µg/mL (≈ 11.9 µM)
MIC50 (Staphylococcus simulans [20]): 0.25 µg/mL (≈ 0.741 µM)
MIC90 (Staphylococcus simulans [20]): 4 µg/mL (≈ 11.9 µM)
MIC50 [21]: 0.25 µg/mL (≈ 0.741 µM)
MIC90 [21]: 2 µg/mL (≈ 5.93 µM)
MBC50 [22]: 2 µg/mL (≈ 5.93 µM)
MBC90 [22]: 4 µg/mL (≈ 11.9 µM)
MBC [22]: 0.25 µg/mL (≈ 0.741 µM)
MBC50 (Staphylococcus hominis [23]): 2 µg/mL (≈ 5.93 µM)
MBC90 (Staphylococcus hominis [23]): 4 µg/mL (≈ 11.9 µM)
MBC (Staphylococcus hominis [23]): 0.25 µg/mL (≈ 0.741 µM)
Activity [24]: 100%
MBC50 [25]: 2 µg/mL (≈ 5.93 µM)
MBC90 [25]: 4 µg/mL (≈ 11.9 µM)
MBC [25]: 0.25 µg/mL (≈ 0.741 µM)
MIC50 (Mammaliicoccus sciuri [26]): 0.25 µg/mL (≈ 0.741 µM)
MIC90 (Mammaliicoccus sciuri [26]): 2 µg/mL (≈ 5.93 µM)
MBC [27]: 0.5 µg/mL (≈ 1.48 µM)
MBC (Staphylococcus simulans [28]): 0.5 µg/mL (≈ 1.48 µM)
MIC50 [29]: 0.25 µg/mL (≈ 0.741 µM)
MIC90 [29]: 4 µg/mL (≈ 11.9 µM)
MIC50 [30]: 0.25 µg/mL (≈ 0.741 µM)
MIC90 [30]: 4 µg/mL (≈ 11.9 µM)
MIC50 (Staphylococcus simulans [31]): 0.25 µg/mL (≈ 0.741 µM)
MIC90 (Staphylococcus simulans [31]): 2 µg/mL (≈ 5.93 µM)
Activity (Staphylococcus simulans [32]): 96%
MBC (Staphylococcus hominis [33]): 0.5 µg/mL (≈ 1.48 µM)
MBC (Mammaliicoccus sciuri [34]): 0.5 µg/mL (≈ 1.48 µM)

Cc1ccc(C(C)C)c(O)c1 [THYMOL]
MIC50 (Staphylococcus hominis [2]): 64 µg/mL (≈ 426 µM)
MIC90 (Staphylococcus hominis [2]): 128 µg/mL (≈ 852 µM)
MIC50 (Mammaliicoccus sciuri [3]): 64 µg/mL (≈ 426 µM)
MIC90 (Mammaliicoccus sciuri [3]): 64 µg/mL (≈ 426 µM)
MIC50 [4]: 64 µg/mL (≈ 426 µM)
MIC90 [4]: 128 µg/mL (≈ 852 µM)
MBC50 (Staphylococcus simulans [7]): 256 µg/mL (≈ 1700 µM)
MBC90 (Staphylococcus simulans [7]): 512 µg/mL (≈ 3410 µM)
MBC (Staphylococcus simulans [7]): 64 µg/mL (≈ 426 µM)
MBC [8]: 64 µg/mL (≈ 426 µM)
MIC50 (Staphylococcus hominis [9]): 64 µg/mL (≈ 426 µM)
MIC90 (Staphylococcus hominis [9]): 64 µg/mL (≈ 426 µM)
MIC50 (Staphylococcus aureus [10]): 128 µg/mL (≈ 852 µM)
MIC90 (Staphylococcus aureus [10]): 128 µg/mL (≈ 852 µM)
MBC50 (Mammaliicoccus sciuri [13]): 256 µg/mL (≈ 1700 µM)
MBC90 (Mammaliicoccus sciuri [13]): 512 µg/mL (≈ 3410 µM)
MBC (Mammaliicoccus sciuri [13]): 64 µg/mL (≈ 426 µM)
MBC50 (Staphylococcus aureus [15]): 256 µg/mL (≈ 1700 µM)
MBC90 (Staphylococcus aureus [15]): 512 µg/mL (≈ 3410 µM)
MBC (Staphylococcus aureus [15]): 128 µg/mL (≈ 852 µM)
MBC50 (Staphylococcus aureus [18]): 512 µg/mL (≈ 3410 µM)
MBC (Staphylococcus aureus [18]): 256 µg/mL (≈ 1700 µM)
MIC50 (Staphylococcus aureus [19]): 128 µg/mL (≈ 852 µM)
MIC90 (Staphylococcus aureus [19]): 128 µg/mL (≈ 852 µM)
MIC50 (Staphylococcus simulans [20]): 64 µg/mL (≈ 426 µM)
MIC90 (Staphylococcus simulans [20]): 64 µg/mL (≈ 426 µM)
MIC50 [21]: 64 µg/mL (≈ 426 µM)
MIC90 [21]: 128 µg/mL (≈ 852 µM)
MBC50 [22]: 256 µg/mL (≈ 1700 µM)
MBC90 [22]: 512 µg/mL (≈ 3410 µM)
MBC [22]: 64 µg/mL (≈ 426 µM)
MBC50 (Staphylococcus hominis [23]): 256 µg/mL (≈ 1700 µM)
MBC90 (Staphylococcus hominis [23]): 512 µg/mL (≈ 3410 µM)
MBC (Staphylococcus hominis [23]): 64 µg/mL (≈ 426 µM)
MBC50 [25]: 256 µg/mL (≈ 1700 µM)
MBC90 [25]: 512 µg/mL (≈ 3410 µM)
MBC [25]: 64 µg/mL (≈ 426 µM)
MIC50 (Mammaliicoccus sciuri [26]): 64 µg/mL (≈ 426 µM)
MIC90 (Mammaliicoccus sciuri [26]): 128 µg/mL (≈ 852 µM)
MBC [27]: 64 µg/mL (≈ 426 µM)
MBC (Staphylococcus simulans [28]): 64 µg/mL (≈ 426 µM)
MIC50 [29]: 64 µg/mL (≈ 426 µM)
MIC90 [29]: 64 µg/mL (≈ 426 µM)
MIC50 [30]: 64 µg/mL (≈ 426 µM)
MIC90 [30]: 64 µg/mL (≈ 426 µM)
MIC50 (Staphylococcus simulans [31]): 64 µg/mL (≈ 426 µM)
MIC90 (Staphylococcus simulans [31]): 128 µg/mL (≈ 852 µM)
MBC (Staphylococcus hominis [33]): 64 µg/mL (≈ 426 µM)
MBC (Mammaliicoccus sciuri [34]): 64 µg/mL (≈ 426 µM)
